Converted amounts (≈) assume the structure as drawn. “And” between values parts separate entries of the source, which are not always exact repeats. Equal values may be shown once. Read-outs that look alike come from different tables or passages of the source. Marks after values point to notes of the source that are not given here.
Assays:
[1] = format: in vivo, human; conditions: for AUC(0-inf): AUC0−∞; for Tmax: median (range)
Summary of the method: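 Open-label, randomized 4-period crossover in healthy adults (18–65 y, ≥40 kg). Each received single 1500-mg free-base-equivalent doses: 60-min IV mesylate infusion, tablet fasted or after a 490-calorie moderate-fat meal, and oral mesylate solution fasted, with 3-day washouts. Plasma sampled predose to 72 h; LC-MS/MS (5–5000 ng/mL). Noncompartmental analysis; bioavailability from oral vs IV AUC0−∞; log-transformed mixed-effects model; CVw from residual MSE.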

Safety and tolerability = format: in vivo, human
Summary of the method: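 Open-label, randomized, 4-period balanced crossover in healthy adults (18–65 years, ≥40 kg; women of non-childbearing potential only). Single 1500-mg (free base equivalent) dose of test compound (peptide deformylase inhibitor) as IV mesylate salt solution, 60-minute infusion, fasted; 3-day washout between periods. Safety from observed AEs and changes over time in hematology, clinical chemistry, urinalysis, vital signs and ECGs, summarized descriptively.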

Solubility = format: physicochemical
[2] = Biopharmaceutics Classification System characteristics; format: physicochemical; conditions: high permeability and poor solubility; no official regulatory decision yet
[3] = cited from earlier work
[4] = Fed to fasted, free base tablet
[5] = human, plasma, oral, 1500 mg, mean (SD), 1500-mg free base tablet, fasted state
[6] = human, plasma, po, 1500 mg, mean (SD), 1500-mg oral MS solution, fasted state

Relative bioavailability, ratio of geometric least square mean Cmax (90% CI) ([1]; Fasted to MS): 0.57 (0.48, 0.69)
Tmax estimated median difference (90% CI) ([1]; Fasted to MS): 0.13 (0.00, 0.37) ^c h
Relative bioavailability, ratio of geometric least square mean AUC0−∞ (90% CI) ([1]; Fasted to MS (free base tablet fasted vs oral MS solution)): 0.62 (0.56, 0.69)
Relative bioavailability, ratio of geometric least square mean Cmax (90% CI) ([1]; Fed to MS): 0.57 (0.47, 0.68)
Tmax estimated median difference (90% CI) ([1]; Fed to MS): 0.99 (0.63, 1.74) ^d h
Relative bioavailability, ratio of geometric least square mean AUC0−∞ (90% CI) ([1]; Fed to MS (free base tablet fed vs oral MS solution)): 0.84 (0.76, 0.94)
Food effect, ratio of geometric least square mean AUC0−∞ (90% CI) [1, 4]: 1.36 (1.22, 1.51)
Food effect, ratio of geometric least square mean Cmax (90% CI) [1, 4]: 0.99 (0.82, 1.18)
Tmax estimated median difference (90% CI) [1, 4]: 0.88 (0.50, 1.25) ^e h
Relative bioavailability ([1]; free base tablet after a meal vs fasted state): 136%
Absolute bioavailability, ratio of geometric least square mean AUC0−∞ (90% CI) ([1]; free base tablet fasted vs IV, 1500 mg): 0.57 (0.51, 0.63)
Relative bioavailability ([1]; free base tablet fasted vs oral mesylate salt solution fasted): 62%
Absolute bioavailability, ratio of geometric least square mean AUC0−∞ (90% CI) ([1]; free base tablet fed vs IV, 1500 mg): 0.77 (0.69, 0.86)
Relative bioavailability ([1]; free base tablet fed vs oral mesylate salt solution fasted): 84%
Increase in AUC0−∞ with food ([1]; free base tablet, fed vs fasted state, moderate-fat/calorie meal): 36%
Vd ([1]; human, plasma, iv, 1500 mg): 69.2 L
clearance ([1]; human, plasma, iv, 1500 mg): 367 mL/min
AUC(0-inf) ([1]; human, plasma, iv, 1500 mg, mean (SD), 1500-mg IV MS solution, 60-minute infusion): 75400 ng·h/mL
Cmax ([1]; human, plasma, iv, 1500 mg, mean (SD), 1500-mg IV MS solution): 28600 ng/mL
Tmax ([1]; human, plasma, iv, 1500 mg, 1500-mg IV MS solution): 1 h
half-life ([1]; human, plasma, iv, 1500 mg, t1/2, mean (SD), 1500-mg IV MS solution): 10.3 h
AUC(0-inf) [1, 5]: 46100 ng·h/mL
AUC(0-inf) ([1]; human, plasma, oral, 1500 mg, mean (SD), 1500-mg free base tablet, fed state (moderate-fat/calorie meal)): 58900 ng·h/mL
Cmax [1, 5]: 17100 ng/mL
Cmax ([1]; human, plasma, oral, 1500 mg, mean (SD), 1500-mg free base tablet, fed state): 15500 ng/mL
Tmax ([1]; human, plasma, oral, 1500 mg, 1500-mg free base tablet, fasted state): 0.5 h
Tmax ([1]; human, plasma, oral, 1500 mg, 1500-mg free base tablet, fed state): 1.5 h
half-life ([1]; human, plasma, oral, 1500 mg, t1/2, mean (SD), 1500-mg free base tablet, fasted state): 9.4 h
half-life ([1]; human, plasma, oral, 1500 mg, t1/2, mean (SD), 1500-mg free base tablet, fed state): 8.7 h
half-life ([1]; human, plasma, other: IV or oral, 1500 mg, t1/2, range of means after single-dose IV or oral administration): 8.7 to 10.3 h
AUC(0-inf) [1, 6]: 69700 ng·h/mL
Cmax [1, 6]: 25800 ng/mL
Tmax ([1]; human, plasma, po, 1500 mg, 1500-mg oral MS solution, fasted state): 0.5 h
half-life ([1]; human, plasma, po, 1500 mg, t1/2, mean (SD), 1500-mg oral MS solution, fasted state): 9.6 h
Varea ([1]; mean (SD), 1500-mg IV MS solution): 317.2 (131.5) L
CL/F ([1]; mean (SD), 1500-mg free base tablet, fasted state): 42.6 (26.6) L/h
CL/F ([1]; mean (SD), 1500-mg free base tablet, fed state): 28.4 (9.0) L/h
CL/F ([1]; mean (SD), 1500-mg oral MS solution, fasted state): 23.8 (7.3) L/h
Absolute bioavailability, ratio of geometric least square mean AUC0−∞ (90% CI) ([1]; oral MS solution fasted vs IV, 1500 mg): 0.92 (0.82, 1.02)
CVw (within coefficient of variation) of AUC0−∞ ([1]; pooled across regimens): 22%
CVw (within coefficient of variation) of Cmax ([1]; pooled across regimens): 39% and 38.7%
solubility (Solubility; fasted state-simulated intestinal fluid, pH 6.5, fassif): ~0.5 mg/mL (≈ 1.04 mM)
solubility (Solubility; pH 3.5): 40 mg/mL (≈ 83.4 mM)
Biopharmaceutics Classification System class [2]: Class 2
Compound: Cc1nc(NNC(=O)[C@H](CC2CCCC2)CN(O)C=O)c(F)c(N2CCN3CCOC[C@@H]3C2)n1 [GSK1322322]
Withdrawal because of a drug-related AE (bronchospasm) (Safety and tolerability; IV 1500 mg, period 3): One volunteer was withdrawn
Vital signs, chemistry, or hematology data (Safety and tolerability; all treatments): No apparent trends or changes from baseline
Intensity of adverse events (Safety and tolerability; all treatments, single 1500-mg doses): mild-to-moderate
Volunteers with an AE per treatment (Safety and tolerability; range across the four treatments): 42–65%
Relative bioavailability fed vs fasted ([3]; free base tablet 1000 mg): 119%
Cmax ([3]; single 1500-mg IV dose, first-time-in-human IV study): 25500 ng/mL
Absolute bioavailability ([3]; tablet formulation 1500 mg, previous phase I study): 56%

— article PMC4467258 (Clinical Pharmacology in Drug Development, 2014)
